In ChEMBL document CHEMBL3351713, “The identification of perillyl alcohol glycosides with improved antiproliferative activity” (J Med Chem, 2014) one finds inhibition, IC50 and Activity data, which are given here for 14 molecules.

Activity calls are given as the source filed them. The rule behind the calls is not given here.

The subject of test [1] is A549. Nature of the test: Cytotoxicity against human A549 cells at 250 uM after 48 hrs by alamar blue assay. The settings on record: A549, 48 h. The class given is functional. The essentials: (§1)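 Single 250 µM concentration. Cells seeded at 3 × 10^3/well in F-12K with 10% FBS and 2 mM L-glutamine, then adhered overnight. Exposure was 48 h at 37 °C, 5% CO2, alongside 0.5% DMSO vehicle and 1.5 mM H2O2 controls. Viability was measured by resazurin reduction (0.25 mg/mL stock, 3 h) with fluorescence read at […], em 590 nm.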

Test [2] can be described thus: Cytotoxicity against human PC3 cells at 250 uM after 48 hrs by alamar blue assay. The class given is functional. To be noted: PC-3, 48 h. The essentials:
as §1

For test [3], the system named is A549. Nature of the test: Cytotoxicity against human A549 cells after 48 hrs by alamar blue assay. The class given is functional, cell-based. To be noted: A549, 48 h. The essentials: (§2)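 Cells seeded at 3 × 10^3/well in F-12K with 10% FBS, 2 mM L-glutamine and penicillin/streptomycin, then left to adhere overnight. Medium was replaced with nine 2- or 3-fold dilutions, with 0.5% DMSO vehicle and 1.5 mM H2O2 controls. Incubation was 48 h at 37 °C, 5% CO2. Resazurin (0.25 mg/mL stock) was added for 3 h and fluorescence read ([…], em 590 nm). IC50 came from a nonlinear dose-response fit; mean ± SD, triplicates, three independent experiments.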

A short description of test [4]: Cytotoxicity against human PC3 cells after 48 hrs by alamar blue assay. The class given is functional, cell-based. To be noted: PC-3, 48 h. The essentials:
as §2

Test [5] concerns the target Eukaryotic translation initiation factor 4E-binding protein 1 (Homo sapiens) (UniProt Q13541). In words: Induction of 4E-BP1 phosphorylation at Thr37/46 in human A549 cells at 250 uM after 6 hrs by Western blotting analysis. Format: cell-based. The essentials: (§3)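 A549 cells were exposed to 250 and 500 µM for 6 h, harvested and lysed. Equal total protein was loaded for SDS-PAGE and immunoblot. Probes were p-4E-BP1 (T37/46, S65, T70), p-S6 (S235/236), eIF4E and cleaved PARP, detected by chemiluminescence.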

Test [6] has the same target. In words: Induction of 4E-BP1 phosphorylation at Thr37/46 in human A549 cells at 500 uM after 6 hrs by Western blotting analysis. The class given is cell-based. The essentials:
as §3

Test [7] has the same target. In words: Induction of 4E-BP1 phosphorylation at Ser65 in human A549 cells at 250 uM after 6 hrs by Western blotting analysis. Format: cell-based. The essentials:
as §3

For test [8] the target is unchanged. In words: Induction of 4E-BP1 phosphorylation at Ser65 in human A549 cells at 500 uM after 6 hrs by Western blotting analysis. The class given is cell-based. In outline:
as §3

Test [9] shares this target. In words: Induction of 4E-BP1 phosphorylation at Thr70 in human A549 cells at 250 uM after 6 hrs by Western blotting analysis. The class given is cell-based. In outline: as §3
The target is the same in test [10]. Nature of the test: Induction of 4E-BP1 phosphorylation at Thr70 in human A549 cells at 500 uM after 6 hrs by Western blotting analysis. Format: cell-based. In outline: as §3
The target of test [11] is Small ribosomal subunit protein eS6 (Homo sapiens) (UniProt P62753). In words: Inhibition of S6 ribosomal protein phosphorylation in human A549 cells at 250 to 500 uM after 6 hrs by Western blotting analysis. The class given is cell-based. The essentials:
as §3

Test [12] concerns A549. In words: Increase in PARP cleavage in human A549 cells at 250 to 500 uM after 6 hrs by Western blotting analysis. The class given is cell-based. The essentials:
as §3

Chain of Eukaryotic translation initiation factor 4E-binding protein 1 (Homo sapiens) (Q13541 whole entry): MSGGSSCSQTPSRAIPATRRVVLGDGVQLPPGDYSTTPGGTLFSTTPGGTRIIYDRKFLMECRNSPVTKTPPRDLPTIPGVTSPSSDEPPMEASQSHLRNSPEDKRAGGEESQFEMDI

Regarding `C=C(C)[C@@H]1CC=C(CN(OC)C2O[C@@H](CO)[C@H](N=[N+]=[N-])[C@@H](O)[C@@H]2O)CC1` (stereo not given in full), the inhibition at 250 µM in [1] and in [2] was more than 40% each time. Also, the IC50 in test [3] amounted to 451 µM; in [4], 263 µM.

Turning to `C=C(C)[C@@H]1CC=C(CN(OC)C2OC[C@@H](N=[N+]=[N-])[C@H](O)[C@H]2O)CC1` (stereo not given in full), the inhibition at 250 µM in test [1] and in [2] was more than 40% each time. In addition, the IC50 amounted to 76 µM in test [3] and 170 µM in test [4].

For the molecule `C=CCOC(=O)NC[C@H]1OC(N(CC2=CC[C@@H](C(=C)C)CC2)OC)[C@H](O)[C@@H](O)[C@@H]1O` (stereo not given in full), the inhibition at 250 µM in test [1] and in [2] was more than 40% throughout. The results for the IC50 in test [3] and in [4] were 140 µM and 232 µM, respectively.

As to `C=C(C)[C@@H]1CC=C(CN(OC)C2O[C@H](CO)[C@@H](N=[N+]=[N-])[C@H](O)[C@H]2O)CC1` (stereo not given in full), the inhibition at 250 µM in [1] and in test [2] was more than 40% each time. The IC50 was 4 µM in [3] and 22 µM in test [4].

For the molecule `C=C(C)[C@@H]1CC=C(CN(OC)C2OC[C@@H](O)[C@H](O)[C@H]2O)CC1` (stereo not given in full), the inhibition at 250 µM in test [1] and in test [2] was more than 40% throughout. Besides, the IC50 in test [3] was determined as 202 µM; in [4], 152 µM.

Regarding `C=CCOC(=O)N[C@H]1C(N(CC2=CC[C@@H](C(=C)C)CC2)OC)O[C@H](CO)[C@@H](O)[C@@H]1O` (stereo not given in full), the inhibition at 250 µM in [1] and in [2] was more than 40% in each case. Besides, the IC50 in test [3] turned out to be 114 µM; in test [4], 826 µM.

On to `C=C(C)[C@@H]1CC=C(CN(OC)C2O[C@H](CO)[C@@H](O)[C@H](NC(=O)CCCCCCCCC)[C@H]2O)CC1` (stereo not given in full), for which the inhibition at 250 µM in test [1] and in [2] was more than 40% throughout. The values for the IC50 in test [3] and in test [4] were 14 µM and 19 µM, respectively. Further, the result in [5], in test [6], in test [7], in test [8], in test [9] and in test [10] was Active. The outcome in [12] was Active. Further, the inhibition result in test [11] was “Active”.

Regarding `C=C(C)[C@@H]1CC=C(CN(OC)C2O[C@H](CNC(=O)CCCCCCCCC)[C@@H](O)[C@H](O)[C@H]2O)CC1` (stereo not given in full), the inhibition at 250 µM in test [1] and in test [2] was more than 40% throughout. The IC50 in test [3] worked out at 14 µM; in test [4] it was 30 µM.

As for `C=C(C)[C@@H]1CC=C(CN(OC)C2O[C@H](CO)[C@@H](O)[C@H](O)[C@H]2N=[N+]=[N-])CC1` (stereo not given in full), the inhibition at 250 µM in test [1] and in [2] was more than 40% in each case. Further, the IC50 in test [3] was found to be 221 µM; in [4], 176 µM.

Turning to `C=C(C)[C@@H]1CC=C(CN(OC)C2O[C@H](CN=[N+]=[N-])[C@@H](O)[C@H](O)[C@H]2O)CC1` (stereo not given in full), the inhibition at 250 µM in [1] and in [2] was more than 40% each time. Further, the values for the IC50 in test [3] and in test [4] were 163 µM and 182 µM, respectively.

For `C=C(C)[C@@H]1CC=C(/C=N/OC)CC1`, the inhibition at 250 µM in test [1] and in [2] was more than 40% each time.

Take `C=C(C)[C@@H]1CC=C(CO)CC1` [PERILLYL ALCOHOL]: the IC50 in [3] is 350 µM; in [4], 380 µM. Also, the result in test [5], in test [6], in test [7], in [8], in test [9] and in [10] was inactive. For the same molecule, the inhibition result in test [11] was “inactive”.

`C=C(C)[C@@H]1CC=C(CN(OC)[C@@H]2O[C@H](CO)[C@@H](O)[C@H](O)[C@H]2NC(=O)N(C)N=O)CC1`: the inhibition at 250 µM in [1] and in test [2] was more than 40% each time. Further, the IC50 is 185 µM in test [3] and 232 µM in test [4].

As for `C=C(C)[C@@H]1CC=C(CN(OC)C2O[C@H](CN=[N+]=[N-])[C@@H](N=[N+]=[N-])[C@H](O)[C@H]2O)CC1` (stereo not given in full), the inhibition at 250 µM in test [1] and in test [2] was more than 40% throughout. In addition, the IC50 stood at 44 µM in [3] and 57 µM in test [4]. Besides, the outcome in [5], in [6], in [7], in test [8], in [9] and in [10] was Active. The result in test [12] was Active. Also, the inhibition result in test [11] is “Active”.
